# In ChEMBL document CHEMBL4033754, “Antiobesity Effect of a Short-Length Peptide YY Analogue after Continuous Administration in Mice” (ACS Med Chem Lett, 2017):
# Calls of active or inactive are those of the source. No cut-off for these calls is given here. Where a SMILES comes first, the peptide text is derived from it. [ ]: non-standard residue; d: D form. The star is where a group is joined. ξ: configuration not given here. ξCha = NC(CC1CCCCC1)C(=O)O; Aib = CC(C)(N)C(=O)O; Bz = O=C(c1ccccc1)*; Sar = CNCC(=O)O
# How the values were obtained:
# Mus musculus [1] = assay: AUC (0 to 24 hrs) in C57BL/6J mouse at 1 mg/kg, iv by LC-MS/MS analysis; type: ADME, organism-based; parameters: dose 1 mg/kg, time < 24 hr, route intravenous; details: in vivo
# Outline: (§1)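 Single 1 mg/kg dose, intravenous or subcutaneous, to C57BL/6J mice. Blood sampled at 5, 10, 15, 30 min and 1, 3, 6, 8, 24 h post-dose. Plasma peptide quantified by LC/MS/MS. Parameters derived from the mean (n = 3) plasma concentration–time profile.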
# [2] = Mean residence time in C57BL/6J mouse at 1 mg/kg, iv after 24 hrs by LC-MS/MS analysis; type: ADME, organism-based; details: in vivo; outline: as §1
# [3] = Volume of distribution at steady state in C57BL/6J mouse at 1 mg/kg, iv after 24 hrs by LC-MS/MS analysis; type: ADME, organism-based; details: in vivo, read-out: Vdss; outline: as §1
# Mus musculus [4] = assay: Antiobesity activity in diet-induced obese C57BL/6J mouse model assessed as reduction in body weight at 1 mg/kg administered via subcutaneous osmotic pumps for 6 to 7 days relative to control; type: functional; parameters: scale not given: the % may be the effect or the level left
# Outline: (§2)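 Male C57BL/6J DIO mice received peptides at 1 mg/(kg·day) by continuous subcutaneous osmotic pump for 6–7 days (n = 6 per group). Body weight reduction expressed as a percentage versus vehicle.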
# [5] = biological target: T1, Neuropeptide Y receptor type 2 (Homo sapiens, UniProt P49146); assay: Agonist activity at human Y2R expressed in CHO cell membranes assessed as [35S]GTPgammaS binding after 120 mins by liquid scintillation method; type: functional
# T1 sequence (P49146 whole entry): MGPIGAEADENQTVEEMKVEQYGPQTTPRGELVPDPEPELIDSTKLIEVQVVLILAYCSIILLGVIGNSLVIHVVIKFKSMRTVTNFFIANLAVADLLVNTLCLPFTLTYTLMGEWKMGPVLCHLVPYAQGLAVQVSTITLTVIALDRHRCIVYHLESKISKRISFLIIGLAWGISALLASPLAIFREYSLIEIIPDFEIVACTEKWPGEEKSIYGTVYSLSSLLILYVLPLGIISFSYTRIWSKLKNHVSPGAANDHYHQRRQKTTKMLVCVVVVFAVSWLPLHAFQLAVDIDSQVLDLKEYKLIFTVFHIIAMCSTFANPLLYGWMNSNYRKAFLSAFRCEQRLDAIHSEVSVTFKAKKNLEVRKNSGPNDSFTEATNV
# Mus musculus [6] = assay: Total clearance in C57BL/6J mouse at 1 mg/kg, iv after 24 hrs by LC-MS/MS analysis; type: ADME, organism-based; details: in vivo; outline: as §1
# [7] = Mean residence time in C57BL/6J mouse at 1 mg/kg through subcutaneous administration after 24 hrs by LC-MS/MS analysis; type: ADME, organism-based; details: in vivo, sc; outline: as §1
# [8] = AUC (0 to 24 hrs) in C57BL/6J mouse at 1 mg/kg through subcutaneous administration after 24 hrs by LC-MS/MS analysis; type: ADME, organism-based; parameters: time < 24 hr, dose 1 mg/kg, route subcutaneous; details: in vivo, sc; outline: as §1
# [9] = Plasma concentration in C57BL/6J mouse at 1 mg/kg, iv after 5 mins by LC-MS/MS analysis; type: ADME, organism-based; outline: as §1
# [10] = Tmax in C57BL/6J mouse at 1 mg/kg through subcutaneous administration after 24 hrs by LC-MS/MS analysis; type: ADME, organism-based; details: in vivo, sc; outline: as §1
# [11] = Bioavailability in C57BL/6J mouse at 1 mg/kg through subcutaneous administration after 24 hrs by LC-MS/MS analysis; type: ADME, organism-based; details: in vivo, sc; outline: as §1
# Mus musculus [12] = assay: Anorectic activity in lean mouse assessed as inhibition of food intake at 1000 nmol/kg through bolus subcutaneous administration relative to control; type: functional; details: sc
# Mus musculus [13] = assay: Mean absorption time in C57BL/6J mouse at 1 mg/kg through subcutaneous administration after 24 hrs by LC-MS/MS analysis; type: ADME, organism-based; details: in vivo, sc; outline: as §1
# [14] = Cmax in C57BL/6J mouse at 1 mg/kg through subcutaneous administration after 24 hrs by LC-MS/MS analysis; type: ADME, organism-based; parameters: dose 1 mg/kg, route subcutaneous; details: in vivo, sc; outline: as §1
# [15] = biological target: T1, Neuropeptide Y receptor type 2; assay: Displacement of [125I]-PYY from human Y2R expressed in CHO cell membranes after 60 mins by liquid scintillation method
# Mus musculus [16] = assay: Antiobesity activity in lean C57BL/6J mouse assessed as inhibition of food intake at 1 mg/kg administered via subcutaneous osmotic pumps for 3 continuous days relative to control; details: sc
# Mus musculus [17] = assay: Antiobesity activity in diet-induced obese C57BL/6J mouse assessed as reduction in body weight at 1 mg/kg administered via subcutaneous osmotic pumps for 7 days relative to control; type: functional; parameters: scale not given: the % may be the effect or the level left; outline: as §2
# Mus musculus [18] = assay: Antiobesity activity in lean C57BL/6J mouse assessed as inhibition of food intake at 0.3 mg/kg administered via subcutaneous osmotic pumps for 3 continuous days relative to control; details: sc
# Mus musculus [19] = assay: Anorectic activity in lean mouse assessed as inhibition of food intake at 300 nmol/kg through bolus subcutaneous administration relative to control; type: functional; details: sc
# Mus musculus [20] = assay: Antiobesity activity in diet-induced obese C57BL/6J mouse assessed as inhibition of food intake at 1 mg/kg administered via subcutaneous osmotic pumps for 7 days measured on day 4 of dosing; type: functional, organism-based
# Outline: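 DIO mice given peptides continuously by subcutaneous osmotic pump for 7 days (n = 6), with body weight and cumulative food intake tracked daily. Statistics versus vehicle by Student's t test or Aspin-Welch test.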
compound,measurement,setting,value
CC(C)C[C@H](NC(=O)[C@H](CC(N)=O)NC(=O)C(CC1CCCCC1)NC(=O)C(CC1CCCCC1)NC(=O)[C@H](Cc1cnc[nH]1)NC(=O)[C@H](CCCNC(=N)N)NC(=O)c1ccccc1)C(=O)NC(C)(C)C(=O)N[C@H](C(=O)N[C@@H](CCCNC(=N)N)C(=O)N[C@@H](CCC(N)=O)C(=O)N[C@@H](CCCNC(=N)N)C(=O)NC(CC1CCCCC1)C(N)=O)[C@@H](C)O (stereo not given in full) (Bz-RH[ξCha][ξCha]NL[Aib]TRQR[ξCha]-NH2),AUC,Mus musculus [1],3.56 µM·h
same,MRT,[2],27 min
same,Vd,[3],0.073 L/kg
same,Activity,Mus musculus [4],0.4%
same,EC50,[5],2 nM
same,CL,Mus musculus [6],2.7 mL/min/kg
same,MRT,[7],190 min
same,AUC(0-t) at 24 h,[8],0.209 µM·h
same,concentration at 5 min,[9],7550 nM
same,Tmax,[10],15 min
same,bioavailability,[11],5.9%
same,inhibition in vivo at 1 µmol/kg,Mus musculus [12],20%
same,MAT,Mus musculus [13],2.72 h
same,Cmax,[14],75.6 nM
same,IC50,[15],7.4 nM
CC(=O)N[C@@H](CO)C(=O)N(C)CC(=O)N[C@@H](CCCNC(=N)N)C(=O)N[C@@H](Cc1cnc[nH]1)C(=O)NC(CC1CCCCC1)C(=O)NC(CC1CCCCC1)C(=O)N[C@@H](CC(N)=O)C(=O)N[C@@H](CC(C)C)C(=O)NC(C)(C)C(=O)N[C@H](C(=O)N[C@@H](CCCNC(=N)N)C(=O)N[C@@H](CCC(N)=O)C(=O)N[C@@H](CCCNC(=N)N)C(=O)NC(CC1CCCCC1)C(N)=O)[C@@H](C)O (stereo not given in full) (Ac-S[Sar]RH[ξCha][ξCha]NL[Aib]TRQR[ξCha]-NH2),EC50,[5],1 nM
same,inhibition in vivo at 1 mg/kg,Mus musculus [16],13%
same,IC50,[15],2.8 nM
CC(=O)N[C@@H](CO)C(=O)N1C[C@@H](O)C[C@@H]1C(=O)N[C@@H](CCCNC(=N)N)C(=O)N[C@@H](Cc1cnc[nH]1)C(=O)N[C@@H](CC1CCCCC1)C(=O)N[C@@H](CC1CCCCC1)C(=O)N[C@@H](CC(N)=O)C(=O)N[C@@H](CC(C)C)C(=O)NC(C)(C)C(=O)N[C@H](C(=O)N[C@@H](CCCNC(=N)N)C(=O)N[C@@H](CCC(N)=O)C(=O)N[C@@H](CCCNC(=N)N)C(=O)N[C@@H](CC1CCCCC1)C(N)=O)[C@@H](C)O [listing 1 of 2 here],AUC,Mus musculus [1],0.18 µM·h
same,MRT,[2],10.8 min
same,Vd,[3],0.533 L/kg
same,CL,Mus musculus [6],49.47 mL/min/kg
same,MRT,[7],19.2 min
same,AUC(0-t) at 24 h,[8],0.0336 µM·h
same,concentration at 5 min,[9],935 nM
same,Tmax,[10],10.2 min
same,MAT,Mus musculus [13],0.14 h
same,Cmax,[14],98.1 nM
CC(=O)N[C@@H](CO)C(=O)N1CCC[C@@H]1C(=O)N[C@@H](CCCNC(=N)N)C(=O)N[C@@H](Cc1cnc[nH]1)C(=O)NC(CC1CCCCC1)C(=O)NC(CC1CCCCC1)C(=O)N[C@@H](CC(N)=O)C(=O)N[C@@H](CC(C)C)C(=O)NC(C)(C)C(=O)N[C@H](C(=O)N[C@@H](CCCNC(=N)N)C(=O)N[C@@H](CCC(N)=O)C(=O)N[C@@H](CCCNC(=N)N)C(=O)NC(CC1CCCCC1)C(N)=O)[C@@H](C)O (stereo not given in full),EC50,[5],0.61 nM
same,inhibition in vivo at 1 mg/kg,Mus musculus [16],33%
same,IC50,[15],1.5 nM
CC(=O)N[C@@H](CO)C(=O)N1C[C@@H](O)C[C@@H]1C(=O)N[C@@H](CCCNC(=N)N)C(=O)N[C@@H](Cc1cnc[nH]1)C(=O)N[C@@H](CC1CCCCC1)C(=O)N[C@@H](CC1CCCCC1)C(=O)N[C@@H](CC(N)=O)C(=O)N[C@@H](CC(C)C)C(=O)NC(C)(C)C(=O)N[C@H](C(=O)N[C@@H](CCCNC(=N)N)C(=O)N[C@@H](CCC(N)=O)C(=O)N[C@@H](CCCNC(=N)N)C(=O)N[C@@H](CC1CCCCC1)C(N)=O)[C@@H](C)O [listing 2 of 2 here],Activity,Mus musculus [4],-10.2%
same,inhibition in vivo at 1 mg/kg,Mus musculus [16],79%
same,Activity,Mus musculus [17],7.4%
same,inhibition in vivo at 0.3 mg/kg,Mus musculus [18],47%
same,inhibition in vivo at 0.3 µmol/kg,Mus musculus [19],23%
CC(=O)N[C@@H](CO)C(=O)N1C[C@@H](O)C[C@@H]1C(=O)N[C@@H](CCCNC(=N)N)C(=O)N[C@@H](Cc1cnc[nH]1)C(=O)NC(CC1CCCCC1)C(=O)NC(CC1CCCCC1)C(=O)N[C@@H](CC(N)=O)C(=O)N[C@@H](CC(C)C)C(=O)NC(C)(C)C(=O)N[C@H](C(=O)N[C@@H](CCCNC(=N)N)C(=O)N[C@@H](CCC(N)=O)C(=O)N[C@@H](CCCNC(=N)N)C(=O)NC(CC1CCCCC1)C(N)=O)[C@@H](C)O (stereo not given in full),inhibition,Mus musculus [20],Active
CC(=O)N[C@@H](CO)C(=O)N(C)[C@H](C)C(=O)N[C@@H](CCCNC(=N)N)C(=O)N[C@@H](Cc1cnc[nH]1)C(=O)NC(CC1CCCCC1)C(=O)NC(CC1CCCCC1)C(=O)N[C@@H](CC(N)=O)C(=O)N[C@@H](CC(C)C)C(=O)NC(C)(C)C(=O)N[C@H](C(=O)N[C@@H](CCCNC(=N)N)C(=O)N[C@@H](CCC(N)=O)C(=O)N[C@@H](CCCNC(=N)N)C(=O)NC(CC1CCCCC1)C(N)=O)[C@@H](C)O (stereo not given in full),EC50,[5],0.59 nM
same,inhibition in vivo at 1 mg/kg,Mus musculus [16],28%
same,IC50,[15],2.8 nM
